According to ChEMBL document CHEMBL2346524, “Protein kinase inhibitor design by targeting the Asp-Phe-Gly (DFG) motif: the role of the DFG motif in the design of epidermal growth factor receptor inhibitors” (J Med Chem, 2013):

What was measured:
[1] = target: Epidermal growth factor receptor (Homo sapiens, UniProt P00533, L858R); assay: Inhibition of human GST-tagged EGFR L834R mutant expressed in Sf9 cells by luminescence assay; format: cell-based
[2] = target: T1, Epidermal growth factor receptor (Homo sapiens, UniProt P00533); assay: Inhibition of human wild type GST-tagged EGFR kinase domain expressed in Sf9 cells by luminescence assay; format: cell-based
Homo sapiens [3] = organism: Homo sapiens; assay: Toxicity in human assessed as occurrence of diarrhea; format: organism-based; details: in vivo
Homo sapiens [4] = organism: Homo sapiens; assay: Toxicity in human assessed as occurrence of rash; format: organism-based; details: in vivo
[5] = target: T1, Epidermal growth factor receptor; assay: Ratio of gefitinib IC50 to compound IC50 for human wild type GST-tagged EGFR kinase domain
[6] = test system: Epidermal growth factor receptor (Homo sapiens), P04626+P00533+Q15303+P21860 [UNDEFINED MUTATION]; assay: Inhibition of EGFR T766M/L834R mutant (unknown origin) at 1 uM relative to control; format: protein assay
Summary of the method: (§1)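 Single-concentration profiling at 1 μM across a 317-kinase panel that includes wild-type and mutant EGFR and HER2. Activity of each kinase is given as percent inhibition relative to control.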

[7] = target: T1, Epidermal growth factor receptor; assay: Inhibition of wild type EGFR (unknown origin) at 1 uM relative to control; summary of the method: as §1
[8] = test system: Epidermal growth factor receptor (Homo sapiens), P00533 [L834R]; assay: Inhibition of EGFR L834R mutant (unknown origin) at 1 uM relative to control; format: protein assay; summary of the method: as §1
[9] = test system: Epidermal growth factor receptor (Homo sapiens), P04626+P00533+Q15303+P21860 [UNDEFINED MUTATION]; assay: Inhibition of EGFR T766M mutant (unknown origin) at 1 uM relative to control; format: protein assay; summary of the method: as §1
[10] = test system: Epidermal growth factor receptor (Homo sapiens), P00533 [L858R]; assay: Ratio of gefitinib IC50 to compound IC50 for human GST-tagged EGFR L834R mutant
[11] = target: Epidermal growth factor receptor (Homo sapiens) (UniProt P04626+P00533+Q15303+P21860); assay: Inhibition of EGFR L837Q mutant (unknown origin) at 1 uM relative to control; format: protein assay; summary of the method: as §1
[12] = target: Cyclin-dependent kinase 2 (Homo sapiens) (UniProt P24941); assay: Inhibition of CDK2 (unknown origin) at 1 uM relative to control; summary of the method: as §1

Compound	IC50 [1]	IC50 [2]	further results
CC[C@@H](Nc1ncnc2oc(-c3ccccc3)c(-c3ccccc3)c12)c1ccccc1	> 10000 nM	> 10000 nM	
CN(C)C/C=C/C(=O)Nc1cc2c(Nc3ccc(F)c(Cl)c3)ncnc2cc1O[C@@H]1CCOC1			Activity (Homo sapiens [3]): 95%; Activity (Homo sapiens [4]): 62%
CC(C)CCCC(=O)Nc1cccc(-c2c(-c3ccccc3)oc3ncnc(N[C@H](CO)c4ccccc4)c23)c1	> 25000 nM	> 25000 nM	
OC[C@@H](Nc1ncnc2oc(-c3ccccc3)c(-c3ccco3)c12)c1ccccc1	73 nM	434 nM	
COC(=O)[C@@H](Nc1ncnc2oc(-c3ccccc3)c(-c3ccccc3)c12)c1ccccc1	1450 nM	7890 nM	
OC[C@@H](Nc1ncnc2oc(-c3ccccc3)c(-c3ccccc3)c12)c1ccccc1	52 nM	393 nM	
OC[C@@H](Nc1ncnc2oc(-c3ccccc3)c(Cl)c12)c1ccccc1	168 nM	589 nM	
CN(C)CCCCCC(=O)Nc1cccc(-c2c(-c3ccccc3)oc3ncnc(N[C@H](CO)c4ccccc4)c23)c1	486 nM	4330 nM	
C[C@@H](Nc1ncnc2oc(-c3ccccc3)c(-c3ccccc3)c12)c1ccccc1	339 nM	2990 nM	

Continued by falling IC50 [1], values first:

IC50 [1]	IC50 [2]	Compound	further results
49 nM	820 nM	O=[N+]([O-])c1cccc(-c2c(-c3ccccc3)oc3ncnc(N[C@H](CO)c4ccccc4)c23)c1	
44 nM	352 nM	OC[C@@H](Nc1ncnc2oc(-c3ccccc3)c(-c3ccoc3)c12)c1ccccc1	
34 nM	29 nM	CN(C)CCCC(=O)Nc1cccc(-c2c(-c3ccccc3)oc3ncnc(N[C@H](CO)c4ccccc4)c23)c1	
29 nM	218 nM	CC(=O)Nc1cccc(-c2c(-c3ccccc3)oc3ncnc(N[C@H](CO)c4ccccc4)c23)c1	
23 nM	179 nM	CC(=O)Nc1ccc(-c2c(-c3ccccc3)oc3ncnc(N[C@H](CO)c4ccccc4)c23)cc1	
22 nM	203 nM	Nc1cccc(-c2c(-c3ccccc3)oc3ncnc(N[C@H](CO)c4ccccc4)c23)c1	
4 nM	48 nM	CN(C)CC(=O)Nc1cccc(-c2c(-c3ccccc3)oc3ncnc(N[C@H](CO)c4ccccc4)c23)c1	
4 nM	34 nM	CN(C)CCCCC(=O)Nc1cccc(-c2c(-c3ccccc3)oc3ncnc(N[C@H](CO)c4ccccc4)c23)c1	
2 nM	8 nM	CN(C)CCC(=O)Nc1cccc(-c2c(-c3ccccc3)oc3ncnc(N[C@H](CO)c4ccccc4)c23)c1	Ratio IC50 [5]: 4; inhibition [6]: 80%; inhibition [7]: 99%; inhibition [8]: 100%; inhibition [9]: 50%; Ratio IC50 [10]: 7; inhibition [11]: 106%; inhibition [12]: -4%
